Bioassay records (PubChem)
dFosB activator: activators of delta FosB homodimer, primary screen, biochemical, fluorescence polarization, TAMRA-CDK5 oligo, single point. purified delta FosB; percent of positive-control signal above neutral wells. activation, % at 25 µM. hit rate 0.99% among 340,000. Protein FosB (Mus musculus), P13346;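 active = mean activation above about 17%, with every replicate also reaching it, limit read from the data, passing the limit was not always enough; inconclusive = only one of the two conditions met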
Target sequence (P13346 whole entry, looked up): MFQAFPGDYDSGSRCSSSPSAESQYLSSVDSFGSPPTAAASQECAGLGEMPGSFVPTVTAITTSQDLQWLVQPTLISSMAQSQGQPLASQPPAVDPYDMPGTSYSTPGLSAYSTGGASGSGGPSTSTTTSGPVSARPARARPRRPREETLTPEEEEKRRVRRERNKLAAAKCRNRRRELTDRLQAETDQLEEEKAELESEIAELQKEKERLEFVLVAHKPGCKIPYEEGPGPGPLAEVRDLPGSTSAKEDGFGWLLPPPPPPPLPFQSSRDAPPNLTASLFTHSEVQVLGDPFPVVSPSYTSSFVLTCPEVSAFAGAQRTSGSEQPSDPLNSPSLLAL
VIM-2 inhibitor: VIM-2 metallo-beta-lactamase inhibitors, primary screen, biochemical, epi-absorbance readout, Pseudomonas aeruginosa enzyme | purified VIM-2, nitrocefin hydrolysis, epi-absorbance fluorescence | inhibition, % at 5.6 µM | hit rate 0.89% among 290,000 | AID 1527, 2009;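 active = inhibition above the mean of all tested compounds plus 3 SD, cutoff set per screening run, cut at about 7.5% in these data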;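 note: red hydrolysis product quenches plate fluorescence so inhibitors raise well fluorescence; 0% = enzyme with DMSO and 100% = DMSO without enzyme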
IMP-1 inh: IMP-1 metallo-beta-lactamase inhibitors, primary screen, biochemical, epi-absorbance readout, Pseudomonas aeruginosa enzyme | inhibition, % at 5.6 µM | purified IMP-1, nitrocefin hydrolysis, epi-absorbance fluorescence | hit rate 0.45% among 290,000 | metallo-beta-lactamase IMP-1 (Pseudomonas aeruginosa);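 active = inhibition above the mean plus 3 SD of all compounds in the same screening run, cut at about 4.5% in these data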;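 note: 0% = IMP-1 with DMSO and 100% = DMSO wells lacking enzyme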
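Assay system: purified recombinant IMP-1 beta-lactamase. Input: IMP-1 0.2 nM before substrate addition. Buffer or medium: Zinc- and detergent-supplemented HEPES buffer, pH 7.1. Schedule: 25 °C, 15 min preincubation, 25 min reaction. Signal: Epi-absorbance fluorescence, 480 nm excitation, 530 nm emission. Evaluation: percent inhibition from optical density relative to buffer-blank wells.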
m5-HT2A agonist: mouse Htr2a agonists via beta-arrestin recruitment, primary screen, cell-based, luminescence; 5-hydroxytryptamine receptor 2A (Mus musculus), P35363; CHO-K1 mHTR2A beta-arrestin complementation; percent of 30 µM serotonin response; activation, % at 7.6 µM; hit rate 0.66% among 360,000; AID 624169, 2012;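 active = activation above a run cutoff, the mean activation of all tested compounds plus 3 SD, cut at about 14% in these data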;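 note: 0% = plate median of compound wells and 100% = 30 µM serotonin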
Starred values were filed as active, the others as inactive; ? = inconclusive; nt = no result given. An excerpt weighted towards active compounds, which were near 2.5% of everything screened.

SMILES	dFosB activator	VIM-2 inhibitor	IMP-1 inh	m5-HT2A agonist
COc1ccccc1C1NC(=O)NC(C)=C1C(=O)Nc1cccc(C)c1C (stereo not drawn)	-7	0	5.0*	-7
Cn1c(=O)c([N+](=O)[O-])c(NCCCn2ccnc2)c2ccccc21	2	7.9*	-2	-3
O=C(CCN1C(=O)/C(=C/c2ccc(F)cc2)SC1=S)N[C@@H](CO)Cc1ccccc1	9	-2	0	5
OCCCc1nc2n(n1)C(c1cccs1)C=C(c1ccccc1)N2 (stereo not drawn)	nt	8.4*	-1	nt
CC(C)c1cc(Cn2c3ccccc3c(=O)n2C(C)Cn2cc(C3=CCCCC3)nn2)on1 (stereo not drawn)	nt	nt	nt	4
CC(=O)c1cccc(NC(=O)c2c(F)c(F)c(F)c(F)c2F)c1	8	0	0	8
Cc1cnn(-c2nc(-c3cccs3)cc(C(F)(F)F)n2)c1	-36	8.1*	-1	6
CN(C)S(=O)(=O)c1cc(NC(=O)c2ccc(-n3ccnc3)c([N+](=O)[O-])c2)ccc1Cl	-16	8.0*	-3	0
COc1ccc(NC(=O)CN2CCCCC2)c([N+](=O)[O-])c1	-4	-2	-2	16*
CCCCn1nnnc1C(c1cc2ccccc2o1)N(C)Cc1ccc(Cl)cc1 (stereo not drawn)	nt	nt	nt	-8
O=C1C(C2=NC(c3ccccn3)C3C(=O)N(c4ccccc4)C(=O)C23)=C(O)c2ccccc21 (stereo not drawn)	26*	-4	-3	-4
O=C(O)C(=O)Cc1c[nH]c2ccccc12	-6	-1	4.5*	-1
CCOC(=O)N1CCN(S(=O)(=O)c2ccc(C(=O)NNc3nc4cc(C)cc(C)c4s3)cc2)CC1	-7	-4	-5	23*
O=C(Nc1cc([N+](=O)[O-])ccc1O)c1cccc(C(=O)Nc2cc([N+](=O)[O-])ccc2O)c1	-8	-1	26*	-1
CCN1/C(=C2\SC(=S)N(Cc3ccccc3)C2=O)Sc2ccccc21	-8	-2	-2	0
CSc1ccc(S(=O)(=O)NCC(=O)OCC(=O)N2CCCC2=O)cc1[N+](=O)[O-]	-3	nt	nt	-4
O=C1C=C(c2ccc3ccccc3c2)C[C@@H](c2ccc(F)cc2)C1	-1	nt	nt	-9
COc1ccc(OC)c2sc(N(CCN(C)C)C(=O)c3ccc4ccccc4c3)nc12	30*	1	-2	-4
Cc1cccc(-c2noc(CN(C)C(=O)c3ccc4c(c3)OCO4)n2)c1	-4	-3	-3	0
Oc1ccc(-c2sc(Nc3ccccc3)n[n+]2-c2ccc(F)cc2)cc1	2	-4	-5	-6
O=C(O)c1cccc(-c2ccc(/C=N/n3cnnc3)o2)c1	-2	11*	-3	0
CCc1ccc2nc(N(CCN(C)C)C(=O)c3ccc4ccccc4c3)sc2c1	22*	-1	-3	-6
O=C(O)c1ccc(S(=O)(=O)N2CCCC2)cc1	-3	-2	-3	6
CCc1cc2cccc(C)c2nc1SCC(=O)NNC(=O)c1ccco1	-8	-1	-2	-1
CCOc1ccc(NC(=O)c2nnn(CC(=O)Nc3ccccc3OCC)c2N)cc1	-7	-1	0	0
SMILES	dFosB activator	VIM-2 inhibitor	IMP-1 inh	m5-HT2A agonist
O=C(Nc1ccc(F)c(Cl)c1)C1Cc2c(-c3ccco3)ccnc2O1 (stereo not drawn)	nt	nt	nt	-5
Cc1ccc2c(CSc3nnc(N)s3)cc(=O)oc2c1	5	-2	-3	3
CCc1cccc(Nc2c3c(nc4ncnn24)CCC3)c1	-4	9.9*	-4	-2
CN(C)CCN(C(=O)c1ccc2ccccc2c1)c1nc2ccc(F)cc2s1	26*	-1	-3	-1
COc1cc(OC)c(C(=O)OC(C)C(=O)NCc2ccc3c(c2)OCO3)cc1OC (stereo not drawn)	5	nt	nt	-1
CCn1c(C)nnc1SCC(=O)Nc1ccc(Cl)cc1	1	-1	1	-6
Cn1nnnc1SCc1cccc(CSc2nnnn2C)n1	-3	0	5.3*	0
CC(=O)Nc1ccc2cc3ccc(NC(C)=O)cc3nc2c1	-48	8.4*	3	0
CCN(CC)Cc1c(O)ccc2c1O/C(=C\C=C\c1ccccc1)C2=O	-8	0	1	-6
Cc1ccc(NC(=O)CN2CCN(C(=O)c3ccco3)CC2)cc1	-4	-1	-2	-1
CCN(CC)S(=O)(=O)c1ccc(O)c(NC(=O)CN2CCc3ccccc3C2)c1	-1	-3	-2	-2
CC(=O)Nc1ccc(OCC(O)Cn2cncn2)cc1 (stereo not drawn)	1	-1	-1	1
CC1CCN(C(=O)C2CCN(CCCc3ccccc3)CC2)CC1	nt	0	-1	nt
O=C(Cn1nc(C(=O)O)c2ccccc2c1=O)Nc1cccc(Br)c1	0	-1	-3	-6
Cc1c(OCC(=O)NCC2CCC(C(=O)NCCCO)CC2)ccc2c(-c3ccccc3)cc(=O)oc12 (stereo not drawn)	-1	0	-1	-9
CCCCNC(=O)c1oc2ccc(S(=O)(=O)N3CCCC3)cc2c1C	-10	-2	5.9*	-2
Cc1snc(SCC(=O)c2ccc([N+](=O)[O-])cc2)c1C#N	-12	9.5*	-4	4
Cc1ccc(-c2nn(-c3cc(N4CCNCC4)ccc3[N+](=O)[O-])c(=O)c3ccccc23)cc1	35*	-3	-3	-7
Cc1ccccc1C(=O)N1CCN(C(c2ccccc2)c2ccccc2)CC1	-6	-2	33*	-3
CCN1CCN(c2ccc(NC(=O)c3ccc4c(c3)OCO4)cc2)CC1	-8	9.3*	-5	2
Cn1nc(C(=O)OCC(=O)c2ccc(Cl)cc2)c2ccccc2c1=O	-5	nt	nt	2
O=C(O)c1cccc(S(=O)(=O)Nc2ccccc2Oc2ccccc2)c1	nt	nt	nt	0
O=C(CCN1C(=O)/C(=C\c2ccccc2)SC1=S)NNC(=O)c1ccccc1O	20*	-2	0	-5
COc1ccc(N=Cc2sc(O)c3ccccc23)cc1	-6	2	8.3*	-7
N=c1c(C(=O)NC2CCCCC2)cc2c(=O)n3ccccc3nc2n1Cc1cccnc1	-16	8.2*	-2	0
CCCCn1c2c(c(=N)c3c1CCC3)CCC2	-1	-8	4.8*	-1
Cn1nc(CC(=O)Nc2ccc(N3CCN(C(=O)OC(C)(C)C)CC3)cc2)c2ccccc2c1=O	21*	-1	-4	2
